Screens as filed in PubChem BioAssay.
A selection: hits, their analogues and other compounds. The true share with any hit is near 3.7%.
GRIN3A LBD mod = modulates the human NR3A ligand-binding domain. Tm shift relative to glycine control, % at 25 µM. actives 2.5% (n = 340,000). AID 1259313. NR3A LBD differential scanning fluorimetry, Tm shift; 0% = protein alone, 100% = glycine-bound protein;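 active means melting temperature shift of at least 10% of the positive control shift, at one fixed dose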
MPTP inh = permeability transition pore inhibition | AID 602449 | inhibition, % at 10 µM | actives 1.4% (n = 360,000) | isolated mouse mitochondria, Ca2+ swelling absorbance, 30 min;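 active means inhibition of 50% or more, scaled per plate between neutral and stimulator controls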;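 further: 0% = DMSO wells given calcium and 100% = 1 mM EGTA wells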
aDG glyco act = increases alpha dystroglycan glycosylation | Pro5-aDG cells, alpha-DG glycosylation AlphaScreen (IIH6); 0% Pro5, 100% B10-LARGE cell signal | activation, % at 10 µM | actives 0.22% (n = 360,000);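 active means activation of at least 8% versus controls, or a plate z-score of at least 8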;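 further: Pro5 are CHO cells carrying HIG-tagged alpha-DG that lacks glycosylation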
proCasp3 act = procaspase-3 (human) activation. recombinant procaspase-3 D3A, Ac-DEVD-pNA absorbance 405 nm. activation, % at 8.5 µM. actives 0.11% (n = 330,000);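 active means activation above the mean of all tested compounds plus 3 SD, cut at about 21% in these data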;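 further: 0% = DMSO alone and 100% = DMSO wells spiked with extra 5 µM PC-3 D3A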
Target sequence (P42574 whole entry D9A/D28A/D175A): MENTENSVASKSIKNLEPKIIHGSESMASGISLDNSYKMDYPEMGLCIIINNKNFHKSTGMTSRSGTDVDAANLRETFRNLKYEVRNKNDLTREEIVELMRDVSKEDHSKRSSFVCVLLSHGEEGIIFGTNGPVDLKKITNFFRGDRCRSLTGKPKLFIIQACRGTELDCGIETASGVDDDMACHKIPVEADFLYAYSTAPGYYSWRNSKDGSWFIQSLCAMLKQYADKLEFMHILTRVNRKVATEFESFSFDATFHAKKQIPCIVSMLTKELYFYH
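Assay system: Procaspase-3 D3A mutant, all three cleavage aspartates alanine. Buffer or medium: Zinc-free HEPES saline buffer with Triton X-100. Times: 1 h compound preincubation, 2 h substrate hydrolysis at 25 °C. Measured by: 405 nm absorbance of p-nitroaniline, reads at 0 and 120 min. Read-out basis: percent activation relative to control range. Replicates: singlicate.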
proCasp7 act = counter-screen for procaspase-3 activators: activators of human procaspase-7; P55210; recombinant procaspase-7, Ac-DEVD-pNA absorbance 405 nm; D23A/D198A/D206A triple mutant, cannot self-cleave; scale: DMSO 0, 5 µM enzyme 100; activation, % at 8.5 µM; actives 0.093% (n = 330,000); AID 463210;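 active means percent activation above the screen-wide mean plus 3 SD, cut at about 25% in these data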
Target sequence (P55210 whole entry D23A/D198A/D206A): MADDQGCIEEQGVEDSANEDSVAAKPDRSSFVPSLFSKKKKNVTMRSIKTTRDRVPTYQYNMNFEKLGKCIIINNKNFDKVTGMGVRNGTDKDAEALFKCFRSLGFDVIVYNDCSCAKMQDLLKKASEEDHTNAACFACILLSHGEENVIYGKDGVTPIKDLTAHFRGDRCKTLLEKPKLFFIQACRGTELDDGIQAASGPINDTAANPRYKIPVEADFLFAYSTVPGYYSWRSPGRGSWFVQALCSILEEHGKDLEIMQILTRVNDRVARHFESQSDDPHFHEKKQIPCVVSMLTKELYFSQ
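Assay system: Uncleavable procaspase-7 mutant enzyme | Input: 2 µM procaspase-7 mutant as dispensed | Timing: 1 h compound preincubation, 2 h substrate cleavage, 25 °C | Repeats: One well per compound | Control set: DMSO wells as 0%, DMSO with 5 µM added PC-7 as 100% | Technique: Epi-absorbance of released pNA at 405 nm, two timepoints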
MPTP counter = Rhodamine 123 counter-screen of mitochondrial pore hits; AID 624504; inhibition, % at 10 µM; shares compounds with MPTP inh; actives 78% (n = 5,000); isolated mitochondria, membrane potential, Rhodamine 123 fluorescence; in the data active means inhibition above about 22%;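 further: 0% = DMSO vehicle and 100% = positive control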
MPTP swell DR = dose response confirmation of mitochondrial permeability transition pore inhibitors; AID 651561; IC50, µM; isolated mitochondria swelling, absorbance; actives 58% (n = 780); shares compounds with MPTP inh; in the data active means IC50 below about 20 µM
MPTP cs DR = MPTP inhibitor counter-screen activity, dose response | shares compounds with MPTP inh | isolated mitochondria counterscreen, fluorescence read-out | IC50, µM | actives 49% (n = 780) | AID 651564; in the data active means IC50 below about 80 µM
Active calls of the source: *; i = inactive; · = not tested or not shown.

SMILES	GRIN3A LBD mod	MPTP inh	aDG glyco act	proCasp3 act	proCasp7 act	MPTP counter	others
NS(=O)(=O)c1ccc(Sc2nc3ccccc3s2)c([N+](=O)[O-])c1	-3	60*	0	-4	1	43*
OC(CNC1CCCc2ccccc21)COc1ccc2ccccc2c1 (stereo unspecified)	-1	2	0	5	7	·
CC(C)(c1ccccc1)c1ccc(OCCCNCCO)cc1	2	94*	4	-7	1	-9	MPTP swell DR=5.9*;MPTP cs DR=>80
O=C(Nc1ccc(Cl)c(Cl)c1)Oc1ccc(NC(=O)c2ccco2)cc1	27*	102*	0	-9	-7	77*
CCCCCc1c(-c2ccccc2F)ncn1CCc1ccccc1OC	·	4	3	·	·	·
Cc1ccc(-c2nc3ccc(Br)cn3c2Cc2cccc(F)c2)cc1	·	0	0	·	·	·
CCOC(=O)c1ccc(NC(=S)NCc2ccc(F)cc2)cc1	7	88*	0	-2	-8	82*
CC(C)(C)c1cc(C(=O)NNc2cc(C(F)(F)F)ccc2Cl)n(Cc2ccccc2)n1	3	75*	0	-7	-6	78*
C/C(=N/NC(=O)c1cc2ccccc2cc1O)C1C(=O)c2ccccc2C1=O	9	86*	0	-7	-15	17
CCCCNc1nc2c(-c3ccccc3)nnn2c2ccccc12	0	2	0	4	11	·
CC(C)(C)CC(=O)Nc1cc2c3c(c1)CCN3C(=O)CC2	0	1	0	2	9	·
O=C1CCCC2=C1CC(C(=O)OCc1ccccc1)C(=O)N2Cc1ccccc1 (stereo unspecified)	0	1	0	·	·	·
COc1ccc(S(=O)(=O)Nc2ccc3c(c2)C(=O)N([C@H](C)CO)C[C@H](C)[C@@H](CN(C)Cc2ccncc2)OCCCC[C@@H](C)O3)cc1	·	1	0	·	·	·
Cc1ccccc1OCc1nc(-c2ccccc2)no1	2	0	0	-2	-4	·
O=C(Nc1ccccc1)Nc1nnc(/C=C/c2ccccc2Cl)s1	37*	86*	0	0	8	43*
c1ccc(N=C2SCCCS2)cc1	·	2	0	·	·	·
CN(C(=O)COC(=O)c1ccc2ccccc2n1)C1CCCCC1	4	-2	0	4	0	·
CCN(CC)C(=O)c1cccc(-c2csc(C(C)(O)c3ccc(OC)cc3)n2)c1 (stereo unspecified)	·	3	0	·	·	·
CC(C)(C)NCC(O)COc1ccccc1C1CCCC1 (stereo unspecified)	2	95*	1	1	-4	-10	MPTP swell DR=6.8*;MPTP cs DR=56*
Cc1ccc(-n2c(Cl)c(Cl)nc(Cl)c2=O)cc1	8	67*	0	-16	-12	0
CC(=O)Nc1cccc(NC(=O)c2cc3ccccc3o2)c1	6	1	1	-4	2	·
CC(C)(C)C(=O)Nc1ccc(Sc2ccc([N+](=O)[O-])cc2)cc1	-3	96*	1	-6	-5	93*
O=C1NC[C@H](CCCCN2C[C@@H](Cc3ccccc3)N(CC3CCCCC3)C(=O)C2=O)N(CCC2CCCCC2)C1=O	·	-6	0	·	·	·
Cc1ccc(/C([O-])=C(/C(=S)Nc2ccc(SC(F)F)cc2)[n+]2ccccc2)cc1[N+](=O)[O-]	1	64*	0	-9	-10	80*
COc1ccc(/C=N/NC(=S)NCc2ccccc2)cc1OC	-2	-1	0	9	-2	·
SMILES	GRIN3A LBD mod	MPTP inh	aDG glyco act	proCasp3 act	proCasp7 act	MPTP counter	others
CCOC(=O)C1=C(CC)Nc2ccccc2N/C1=N\S(=O)(=O)c1cc(Br)ccc1Br	-5	66*	1	·	·	82*
O=[N+]([O-])c1ccc(N/N=C/C=C/c2ccco2)cc1	41*	76*	0	-32	-30	70*
NC(c1ccccc1)c1csc(NC(=O)Nc2ccc(OC(F)(F)F)cc2)n1 (stereo unspecified)	·	70*	0	·	·	78*
Cc1cccc(-c2nc(CSCC(=O)N3CCN(c4ccccn4)CC3)c(C)o2)c1	0	78*	0	1	0	63*
O=C(Nc1ccc(C(=O)OC[C@@H]2CCCN3CCCC[C@H]23)cc1)c1cccc(Br)c1	-7	70*	1	8	4	-7	MPTP swell DR=14*;MPTP cs DR=47*
CC1CN(S(=O)(=O)c2ccc(C(=O)Nc3nc(-c4cc5ccccc5o4)cs3)cc2)CC(C)O1 (stereo unspecified)	-7	88*	5	1	6	19	MPTP swell DR=i;MPTP cs DR=<2.5*
Fc1ccc(CNC(=S)Nc2ccc(OC(F)F)cc2)cc1	-2	76*	0	6	-2	96*
CCc1ccc(S(=O)(=O)Nc2ccc(O)c3ccccc23)cc1	-5	1	2	-22	-33	·
O=C1NC[C@@H](CCCCN2C[C@H](Cc3ccccc3)N(CC3CCCCC3)C(=O)C2=O)N(CC2CCCCC2)C1=O	·	0	0	·	·	·
CCOc1cc(CNCc2ccncc2)cc(Br)c1OCc1ccccc1F	5	61*	3	-2	15	76*
CCOC(=O)CNNC(=O)Nc1ccc(Cl)c(Cl)c1	-1	69*	0	2	-3	65*
O=C(C[C@@H]1CC[C@H](NS(=O)(=O)c2ccccc2F)[C@@H](CO)O1)NCCCN1CCOCC1	·	0	0	·	·	·
O=C(O)c1ccc(Nc2nc(-c3ccc([N+](=O)[O-])cc3)nc3ccccc23)cc1	8	3	0	·	·	·
COc1ccc(S(=O)(=O)N2CCCCCC2)cc1C(=O)N1CCN(c2ccccc2O)CC1	1	-1	0	13	4	·
O=C(O)c1ccc(NC(=O)c2cccc(S(=O)(=O)Nc3ccc(C(=O)O)cc3)c2)cc1	-1	1	0	-1	1	·
Cc1ccc(OC(C)C(=O)N=Nc2c(O)[nH]c3ccc([N+](=O)[O-])cc23)cc1 (stereo unspecified)	4	73*	0	4	1	68*
Cc1cc2c(NCCc3ccccc3)ncnc2s1	-4	103*	3	-5	1	95*
Cc1cc(C(=O)COc2ccccc2C(N)=O)c(C)n1CC1CCCO1 (stereo unspecified)	2	93*	2	-1	11	80*
O=C(O)COc1ccccc1/C=N/NC(=O)c1ccc2c(c1)OCCO2	0	1	0	1	0	·
O=C(NCc1ccco1)c1ccccc1NS(=O)(=O)c1ccc(Cl)s1	-3	90*	0	-5	-9	79*
CC(=O)c1cccc(NS(=O)(=O)c2ccc(N/C=C/C(=O)c3ccc(F)cc3)cc2)c1	18*	108*	4	0	2	94*
CCCCc1cc(=O)oc2cc(C)cc(O)c12	-6	86*	0	3	1	96*
